Activity calls are given as the source filed them. No cut-off for these calls is given here.
Key:
[1] = Growth inhibition of human MM1S cells after 72 hrs by CellTiter-Glo luminescent cell viability assay; settings: MM1.S
[2] = biological target: CYP2D6 (Homo sapiens, UniProt P10635); test: (§1) Inhibition of CYP2D6 in human liver microsomes at 10 uM using dextromethorphan substrate preincubated for 5 mins before NADPH addition and measured after 20 mins post NADPH addition; format: ADME; settings: liver microsomes, probe dextromethorphan
In short: (§2)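 Human liver microsomes 0.2 mg/mL, 1 mmol NADPH, 100 mmol phosphate pH 7.4, probe cocktail (10 μM midazolam, 100 μM testosterone, 10 μM dextromethorphan, 20 μM diclofenac, 100 μM phenacetin, 100 μM mephenytoin), test compound 10 μM or PBS; organic solvent <1%. 5 min preincubation at 37 °C, NADPH-generating system start, 20 min reaction; inhibition from metabolite formation relative to PBS.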

[3] = biological target: Cytochrome P450 2C19 (Homo sapiens, UniProt P33261); test: Time dependent inhibition of CYP2C19 in human liver microsomes at 10 uM using mephenytoin substrate preincubated for 5 mins before NADPH addition and measured after 20 mins post NADPH addition; format: ADME
[4] = biological target: T1, Bromodomain-containing protein 4 (Homo sapiens, UniProt O60885); test: Inhibition of BRD4(1) (unknown origin) incubated for 4 hrs by (+)-JQ1 fluorescent ligand based fluorescence anisotrophy
[5] = biological target: SWI/SNF-related matrix-associated actin-dependent regulator of chromatin subfamily A member 4 (Homo sapiens) (UniProt P51532); test: Binding affinity to BRG1 (unknown origin) assessed as increase in protein melting temperature at 50 umol by real-time PCR system based thermal shift assay
In short: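 Bromodomain proteins in 10 mmol HEPES pH 7.5, 500 mmol NaCl at 75 μg/mL final; compound at 50 µmol final; SYPRO Orange probe at 1:1000. Four replicates per protein mixture. Melt curve read on a real-time PCR instrument, heating 25 °C to 99 °C at 1 °C/min under continuous fluorescence reading; binding taken as the rise in protein melting temperature.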

[6] = biological target: Cytochrome P450 3A4 (Homo sapiens, UniProt P08684); test: Time dependent inhibition of CYP3A4 in human liver microsomes at 10 uM using midazolam substrate preincubated for 5 mins before NADPH addition and measured after 20 mins post NADPH addition; format: ADME
[7] = biological target: CYP2C9 (Homo sapiens, UniProt P11712); test: (§3) Inhibition of CYP2C9 in human liver microsomes at 10 uM using diclofenac substrate preincubated for 5 mins before NADPH addition and measured after 20 mins post NADPH addition; format: ADME; settings: liver microsomes, probe diclofenac
In short: as §2

[8] = biological target: T1, Bromodomain-containing protein 4; test: Inhibition of BRD4 in human HT-29 cells assessed as reduction in c-myc mRNA expression at 0.3125 uM to 5 uM uM after 24 hrs by RT-qPCR method; format: cell-based
In short: (§4)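 HT-29 cells seeded overnight and exposed to compounds for 24 h; total RNA isolated, reverse-transcribed, and analysed by RT-qPCR with c-myc primers. Relative c-myc mRNA normalised to β-actin and expressed versus untreated control.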

[9] = biological target: T1, Bromodomain-containing protein 4; test: Inhibition of BRD4 in human HT-29 cells assessed as reduction in c-myc mRNA expression at 5 uM after 24 hrs by RT-qPCR method; format: cell-based
In short: as §4

[10] = biological target: T1, Bromodomain-containing protein 4; test: Inhibition of BRD4 in human HT-29 cells assessed as reduction in c-Myc protein expression at 5 and 10 uM after 24 hrs by Western blotting method; format: cell-based
In short: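 HT-29 cells seeded overnight, then treated 24 h; lysed in 1×SDS buffer (50 mmol/L Tris-HCl pH 6.8, 100 mmol/L DTT, 2% SDS, 10% glycerol), boiled 10 min. c-Myc immunoblotted with GAPDH loading control, peroxidase secondary antibodies, ECL detection. Repeated three times.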

[11] = biological target: T2, Cytochrome P450 1A2 (Homo sapiens, UniProt P05177); test: Time dependent inhibition of CYP1A2 in human liver microsomes at 10 uM using phenacetin substrate preincubated for 5 mins before NADPH addition and measured after 20 mins post NADPH addition; format: ADME
T2 sequence (P05177 whole entry): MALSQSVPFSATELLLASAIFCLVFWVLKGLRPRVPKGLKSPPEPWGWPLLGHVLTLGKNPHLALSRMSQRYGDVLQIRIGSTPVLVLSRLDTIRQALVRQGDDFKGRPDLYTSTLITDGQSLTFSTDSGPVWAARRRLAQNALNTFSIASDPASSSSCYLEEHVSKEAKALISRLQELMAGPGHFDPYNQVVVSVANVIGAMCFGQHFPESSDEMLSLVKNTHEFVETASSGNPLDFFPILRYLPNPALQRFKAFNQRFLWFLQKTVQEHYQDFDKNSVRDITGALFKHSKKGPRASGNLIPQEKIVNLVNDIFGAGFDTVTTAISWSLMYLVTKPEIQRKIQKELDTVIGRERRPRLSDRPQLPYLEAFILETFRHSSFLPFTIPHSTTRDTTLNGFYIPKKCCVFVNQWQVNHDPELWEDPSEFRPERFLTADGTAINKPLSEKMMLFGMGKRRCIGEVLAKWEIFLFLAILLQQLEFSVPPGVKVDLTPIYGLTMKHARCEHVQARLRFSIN

[12] = biological target: T3, Cytochrome P450 2D6 (Homo sapiens, UniProt P10635); test: Time dependent inhibition of CYP2D6 in human liver microsomes at 10 uM using dextromethorphan substrate preincubated for 5 mins before NADPH addition and measured after 20 mins post NADPH addition; format: ADME
[13] = biological target: T4, Cytochrome P450 2C9 (Homo sapiens, UniProt P11712); test: Time dependent inhibition of CYP2C9 in human liver microsomes at 10 uM using diclofenac substrate preincubated for 5 mins before NADPH addition and measured after 20 mins post NADPH addition; format: ADME
[14] = biological target: T5, CYP1A2 (Homo sapiens, UniProt P05177); test: Inhibition of CYP1A2 in human liver microsomes at 10 uM using phenacetin substrate preincubated for 5 mins before NADPH addition and measured after 20 mins post NADPH addition; format: ADME; settings: probe phenacetin
T5 sequence (P05177 whole entry): T2 sequence (P05177 whole entry)
In short: as §2

[15] = biological target: CYP3A4 (Homo sapiens, UniProt P08684); test: Inhibition of CYP3A4 in human liver microsomes at 10 uM using midazolam substrate preincubated for 5 mins before NADPH addition and measured after 20 mins post NADPH addition; format: ADME; settings: probe midazolam
In short: as §2

[16] = biological target: T4, Cytochrome P450 2C9; test: as §3; format: ADME; settings: microsomes, 20 min, 10 µM
In short: as §2

[17] = biological target: T1, Bromodomain-containing protein 4; test: Inhibition of BRD4 in human HT-29 cells assessed as reduction in c-myc mRNA expression at 0.3125 uM after 24 hrs by RT-qPCR method; format: cell-based
In short: as §4

[18] = biological target: T3, Cytochrome P450 2D6; test: as §1; format: ADME; settings: microsomes, 20 min, 10 µM
In short: as §2

Chain of CYP3A4 (P08684 whole entry): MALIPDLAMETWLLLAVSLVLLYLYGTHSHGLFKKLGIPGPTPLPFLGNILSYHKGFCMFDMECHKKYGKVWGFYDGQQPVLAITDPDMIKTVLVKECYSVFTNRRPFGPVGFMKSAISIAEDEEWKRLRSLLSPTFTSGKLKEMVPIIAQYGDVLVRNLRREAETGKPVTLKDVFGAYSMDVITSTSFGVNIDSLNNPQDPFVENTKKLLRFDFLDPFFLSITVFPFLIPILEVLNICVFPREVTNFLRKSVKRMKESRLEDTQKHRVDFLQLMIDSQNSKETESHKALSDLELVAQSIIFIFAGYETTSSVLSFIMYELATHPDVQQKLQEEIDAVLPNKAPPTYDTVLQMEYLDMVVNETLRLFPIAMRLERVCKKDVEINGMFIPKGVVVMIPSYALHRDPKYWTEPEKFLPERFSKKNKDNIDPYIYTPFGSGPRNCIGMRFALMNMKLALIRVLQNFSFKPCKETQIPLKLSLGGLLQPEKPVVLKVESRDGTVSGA
Chain of Cytochrome P450 3A4 (P08684 whole entry): as above
T3 sequence (P10635 whole entry): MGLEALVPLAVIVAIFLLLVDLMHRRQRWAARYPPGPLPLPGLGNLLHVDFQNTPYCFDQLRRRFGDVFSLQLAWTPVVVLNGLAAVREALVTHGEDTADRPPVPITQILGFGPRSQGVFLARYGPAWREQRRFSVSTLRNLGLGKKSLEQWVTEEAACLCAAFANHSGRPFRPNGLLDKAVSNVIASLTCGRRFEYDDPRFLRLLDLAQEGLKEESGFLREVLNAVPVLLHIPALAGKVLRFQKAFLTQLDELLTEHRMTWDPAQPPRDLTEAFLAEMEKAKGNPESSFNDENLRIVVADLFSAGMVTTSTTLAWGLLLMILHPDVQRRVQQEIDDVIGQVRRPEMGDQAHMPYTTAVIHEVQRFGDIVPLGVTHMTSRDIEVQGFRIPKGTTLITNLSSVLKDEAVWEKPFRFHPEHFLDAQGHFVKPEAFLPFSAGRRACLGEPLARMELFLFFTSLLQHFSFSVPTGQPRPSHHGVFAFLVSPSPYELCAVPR
Chain of CYP2D6 (P10635 whole entry): as above
Chain of SWI/SNF-related matrix-associated actin-dependent regulator of chromatin subfamily A member 4 (Homo sapiens) (P51532 whole entry): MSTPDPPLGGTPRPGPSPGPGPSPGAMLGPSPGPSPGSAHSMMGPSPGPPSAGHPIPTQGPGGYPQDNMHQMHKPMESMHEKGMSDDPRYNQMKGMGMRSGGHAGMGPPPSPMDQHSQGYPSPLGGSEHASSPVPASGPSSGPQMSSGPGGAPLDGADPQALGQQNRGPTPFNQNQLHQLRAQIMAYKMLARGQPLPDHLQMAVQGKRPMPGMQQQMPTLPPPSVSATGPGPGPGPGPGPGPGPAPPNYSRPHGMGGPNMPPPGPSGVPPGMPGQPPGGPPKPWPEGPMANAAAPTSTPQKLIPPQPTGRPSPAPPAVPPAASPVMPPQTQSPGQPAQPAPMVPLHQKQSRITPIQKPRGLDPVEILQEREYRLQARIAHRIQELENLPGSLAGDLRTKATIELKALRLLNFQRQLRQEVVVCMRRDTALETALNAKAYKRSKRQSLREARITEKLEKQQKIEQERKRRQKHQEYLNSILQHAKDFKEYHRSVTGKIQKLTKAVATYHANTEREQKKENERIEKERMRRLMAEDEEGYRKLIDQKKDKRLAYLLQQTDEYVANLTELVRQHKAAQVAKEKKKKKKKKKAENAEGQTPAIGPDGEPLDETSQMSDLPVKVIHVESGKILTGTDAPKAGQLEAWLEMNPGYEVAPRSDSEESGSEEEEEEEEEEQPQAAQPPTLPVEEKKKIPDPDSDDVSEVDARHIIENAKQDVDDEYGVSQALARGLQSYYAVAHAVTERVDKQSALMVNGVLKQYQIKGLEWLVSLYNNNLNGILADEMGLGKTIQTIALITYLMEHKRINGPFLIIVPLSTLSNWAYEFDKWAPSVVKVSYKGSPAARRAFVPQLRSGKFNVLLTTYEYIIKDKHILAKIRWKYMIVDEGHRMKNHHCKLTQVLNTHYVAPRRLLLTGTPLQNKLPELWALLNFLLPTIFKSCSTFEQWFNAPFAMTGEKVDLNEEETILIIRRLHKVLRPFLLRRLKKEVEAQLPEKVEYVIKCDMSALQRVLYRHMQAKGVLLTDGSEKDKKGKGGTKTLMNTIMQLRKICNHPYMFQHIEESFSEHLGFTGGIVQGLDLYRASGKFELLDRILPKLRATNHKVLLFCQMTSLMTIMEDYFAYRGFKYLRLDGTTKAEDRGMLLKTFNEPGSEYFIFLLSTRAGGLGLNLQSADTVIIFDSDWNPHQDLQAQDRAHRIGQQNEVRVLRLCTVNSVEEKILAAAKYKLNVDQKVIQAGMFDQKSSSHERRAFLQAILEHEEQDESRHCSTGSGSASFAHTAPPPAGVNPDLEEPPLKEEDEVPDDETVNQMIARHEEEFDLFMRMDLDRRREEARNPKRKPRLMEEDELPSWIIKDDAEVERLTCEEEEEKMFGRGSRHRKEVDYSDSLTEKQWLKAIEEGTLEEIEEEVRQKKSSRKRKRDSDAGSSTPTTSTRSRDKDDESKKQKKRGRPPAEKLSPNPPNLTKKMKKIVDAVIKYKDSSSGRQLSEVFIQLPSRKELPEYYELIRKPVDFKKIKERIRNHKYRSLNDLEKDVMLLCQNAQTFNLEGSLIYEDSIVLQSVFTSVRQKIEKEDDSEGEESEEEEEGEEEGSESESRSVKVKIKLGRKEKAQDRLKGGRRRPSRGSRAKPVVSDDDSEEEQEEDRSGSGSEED
Chain of Cytochrome P450 2C19 (P33261 whole entry): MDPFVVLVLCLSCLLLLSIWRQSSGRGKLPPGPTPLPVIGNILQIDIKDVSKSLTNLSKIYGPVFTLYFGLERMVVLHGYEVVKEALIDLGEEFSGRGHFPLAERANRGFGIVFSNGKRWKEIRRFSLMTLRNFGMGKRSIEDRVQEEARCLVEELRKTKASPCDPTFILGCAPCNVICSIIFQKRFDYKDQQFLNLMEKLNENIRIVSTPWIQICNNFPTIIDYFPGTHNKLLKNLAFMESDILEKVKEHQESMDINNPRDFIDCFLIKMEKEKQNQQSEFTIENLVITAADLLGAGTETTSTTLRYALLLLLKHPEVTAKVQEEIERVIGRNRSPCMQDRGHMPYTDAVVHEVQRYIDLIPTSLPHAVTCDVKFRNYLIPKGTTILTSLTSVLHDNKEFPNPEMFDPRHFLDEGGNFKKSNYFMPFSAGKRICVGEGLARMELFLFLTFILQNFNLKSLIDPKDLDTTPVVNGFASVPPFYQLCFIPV
Chain of CYP2C9 (P11712 whole entry): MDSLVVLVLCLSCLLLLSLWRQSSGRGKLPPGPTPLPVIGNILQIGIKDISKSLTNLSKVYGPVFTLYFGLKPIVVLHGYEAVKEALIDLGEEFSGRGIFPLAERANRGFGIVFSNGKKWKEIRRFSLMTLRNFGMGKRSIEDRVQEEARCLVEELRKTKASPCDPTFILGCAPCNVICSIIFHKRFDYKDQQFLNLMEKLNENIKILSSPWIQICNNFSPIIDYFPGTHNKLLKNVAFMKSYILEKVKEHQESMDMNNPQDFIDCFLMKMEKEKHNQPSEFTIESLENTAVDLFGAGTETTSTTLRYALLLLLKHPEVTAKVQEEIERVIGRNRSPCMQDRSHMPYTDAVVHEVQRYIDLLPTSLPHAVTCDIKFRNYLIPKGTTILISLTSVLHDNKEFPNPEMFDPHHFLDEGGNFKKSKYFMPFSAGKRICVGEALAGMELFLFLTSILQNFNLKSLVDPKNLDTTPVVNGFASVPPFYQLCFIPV
T4 sequence (P11712 whole entry): as above

IC50 [1] | inhibition at 20 min, 10 µM [2] | TDI [3] | IC50 [4] | ΔTm [5] | TDI [6] | inhibition at 20 min, 10 µM [7] | inhibition [8] | inhibition [9] | inhibition [10] | TDI [11] | TDI [12] | TDI [13] | inhibition at 20 min, 10 µM [14] | inhibition at 20 min, 10 µM [15] | inhibition (INH) [16] | inhibition [17] | inhibition (INH) [18] | Compound
999 nM | 39% |  | 60 nM | 0.94 °C |  |  | Active | > 60% | Active |  |  | Active | 47% | 42% | Not Active |  |  | Cc1c(Br)cc(-c2csc(=O)[nH]2)cc1S(=O)(=O)NC1CCCC1
570 nM | 3% | Not Active | 140 nM | 0.57 °C | Not Active |  | Active | 90% | Active | Not Active | Not Active | Not Active | 17% | 42% | Not Active | Active |  | Cc1c(N)cc(-c2csc(=O)[nH]2)cc1S(=O)(=O)NC1CCCC1

More lines, now with the values behind:

Compound | IC50 [1] | inhibition at 20 min, 10 µM [2] | TDI [3] | IC50 [4] | ΔTm [5] | TDI [6] | inhibition at 20 min, 10 µM [7] | inhibition [8] | inhibition [9] | inhibition [10] | TDI [11] | TDI [12] | TDI [13] | inhibition at 20 min, 10 µM [14] | inhibition at 20 min, 10 µM [15] | inhibition (INH) [16] | inhibition [17] | inhibition (INH) [18]
O=C(Nc1cc(-c2csc(=O)[nH]2)cc(S(=O)(=O)NC2CCCC2)c1)C1CC1 | 1060 nM | 17% | Not Active | 60 nM | 1.03 °C | Not Active | 14% | Active | > 60% | Active | Not Active | Not Active | Not Active | 29% | 14% |  |  | 
Nc1ccc(-c2csc(=O)[nH]2)cc1S(=O)(=O)NC1CCCC1 | 793 nM | 18% |  | 120 nM | 0.39 °C | Active | 74% |  |  |  |  |  |  | 22% | 70% |  |  | 
Cc1ccc(-c2csc(=O)[nH]2)cc1S(=O)(=O)NC1CCCC1 | 1900 nM | 27% | Active | 220 nM | 0.69 °C |  |  |  |  |  |  |  | Active | 52% | 62% | Not Active |  | 
COc1ccc(-c2csc(=O)[nH]2)cc1S(=O)(=O)NC1CCCC1 | 2420 nM |  | Active | 760 nM | 0.41 °C |  | 10% |  |  |  |  | Active |  | 3% | 20% |  |  | Not Active
